This note sets out measurements from ChEMBL document CHEMBL1140801, “Potency and selectivity of P2/P3-modified inhibitors of cysteine proteases from trypanosomes” (Bioorg Med Chem Lett, 2008).

Data set [1] has as its target Cruzipain (Trypanosoma cruzi) (UniProt P25779). Briefly: Ratio of Kinact to ki of Trypanosoma cruzi cruzain. In a few lines:
(§1)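 Cruzain at 2 nM was added to inhibitor dilutions (10 to 0.01 μM) containing 10 μM Z-Phe-Arg-AMC in buffer A. Progress curves were run for 150 s at room temperature. k_ass came from linear regression when k_obs was linear in [I]. If saturating, k_inact and K_i came from nonlinear fitting to a two-step irreversible inhibition model.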

Data set [2] relates to J774. Briefly: Cytotoxicity against mouse J774 macrophage. The class given is cell-based. In a few lines:
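J774 macrophages infected with T. cruzi were treated with compound at 10 μM. Macrophage toxicity was scored yes/no alongside macrophage survival in days.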

In data set [3] the test system is Trypanosoma brucei. Briefly: Ratio of Kinact to Ki of Trypanosoma brucei rhodesain. The method in brief: (§2)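 Rhodesain at 2 nM was added to inhibitor dilutions (10 to 0.01 μM) containing 10 μM Z-Phe-Arg-AMC in buffer A. Progress curves were run for 300 s at room temperature. Linear k_obs versus [I] gave k_ass by linear regression. Hyperbolic dependence gave k_inact and K_i by nonlinear fit to a two-step irreversible mechanism.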

The test system of data set [4] is Trypanosoma cruzi. Put plainly: Antiparasitic activity against Trypanosoma cruzi in J774 macrophage. It is filed as functional. The method in brief: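 T. cruzi-infected J774 macrophages exposed to compound at 10 μM; read-out is how many days the macrophages survive, with macrophage toxicity also scored. Untreated infected cultures serve as control.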
In data set [5] the target is Cruzipain (Trypanosoma cruzi, UniProt P25779). Put plainly: (§3) Inhibition of Trypanosoma cruzi cruzain. In a few lines:
as §1

Data set [6] concerns the target Cruzipain (Trypanosoma cruzi) (UniProt P25779). The description is as §3. In a few lines:
as §1

In data set [7] the test system is Trypanosoma brucei. Put plainly: (§4) Inhibition of Trypanosoma brucei rhodesain. The method in brief:
as §2

Data set [8] is described as follows: as §4. In a few lines: as §2
Data set [9] deals with Trypanosoma brucei. Briefly: Ratio of Kinact to Ki of Trypanosoma brucei cathepsin B. The method in brief: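 TbCatB at 40 nM was added to inhibitor dilutions (10–0.1 μM) containing 10 μM Z-Phe-Arg-AMC in buffer A. Progress curves were run for 300 s at room temperature. For hyperbolic k_obs dependence, k_inact and K_i were fitted by nonlinear regression to a two-step irreversible inhibition equation, with an [S]/K_m correction.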

Structures are written as SMILES.

Cruzipain, sequence (P25779 whole entry): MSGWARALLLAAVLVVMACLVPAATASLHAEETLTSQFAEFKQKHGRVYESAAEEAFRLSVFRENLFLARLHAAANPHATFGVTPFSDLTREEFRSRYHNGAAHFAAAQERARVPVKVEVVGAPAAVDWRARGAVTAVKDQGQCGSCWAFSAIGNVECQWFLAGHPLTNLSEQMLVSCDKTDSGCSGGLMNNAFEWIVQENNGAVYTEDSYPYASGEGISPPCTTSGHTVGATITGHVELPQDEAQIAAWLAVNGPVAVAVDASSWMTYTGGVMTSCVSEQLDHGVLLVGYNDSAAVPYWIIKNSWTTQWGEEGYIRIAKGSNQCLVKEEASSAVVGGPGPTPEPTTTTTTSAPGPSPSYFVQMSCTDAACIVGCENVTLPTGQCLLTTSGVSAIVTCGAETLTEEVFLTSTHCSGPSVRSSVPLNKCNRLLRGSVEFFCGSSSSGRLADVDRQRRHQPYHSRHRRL
Cruzipain (Trypanosoma cruzi), sequence (P25779 123-467 limits assumed): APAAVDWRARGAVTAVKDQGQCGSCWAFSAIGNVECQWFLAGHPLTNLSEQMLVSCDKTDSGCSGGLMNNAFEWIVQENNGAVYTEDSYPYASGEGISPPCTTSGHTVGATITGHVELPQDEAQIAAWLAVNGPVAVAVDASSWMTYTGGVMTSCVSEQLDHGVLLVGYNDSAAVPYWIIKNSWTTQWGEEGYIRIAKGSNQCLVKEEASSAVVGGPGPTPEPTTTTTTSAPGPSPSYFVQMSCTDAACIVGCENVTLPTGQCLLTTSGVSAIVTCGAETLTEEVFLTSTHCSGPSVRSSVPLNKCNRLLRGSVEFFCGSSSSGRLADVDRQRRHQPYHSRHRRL

On to `O=C(N[C@@H](Cc1ccccc1)C(=O)N[C@H](/C=C/S(=O)(=O)c1ccccc1)CCc1ccccc1)c1cc(F)cc(F)c1`, for which the Ratio worked out at 31000 M⁻¹ s⁻¹ in data set [1] and 317000 M⁻¹ s⁻¹ in [3]. The Activity result in data set [2] is on record as “Toxic”. Also, in data set [4], the Survival is 12 days. In addition, the Ki stood at 980 nM in [5] and 66 nM in data set [8]. The Kinact in data set [6] turned out to be 0.31 s⁻¹; in [7] it was 0.021 s⁻¹.

With `O=C(N[C@@H](Cc1ccccc1)C(=O)N[C@H](/C=C/S(=O)(=O)c1ccccc1)CCc1ccccc1)c1ccccn1`, the figures for the Ratio in data set [1] and in data set [3] were 120000 M⁻¹ s⁻¹ and 150000 M⁻¹ s⁻¹, respectively. For the same molecule, in data set [2], the Activity entry was “Non-toxic”. Besides, the Ka in data set [9] was determined as 70 M⁻¹ s⁻¹. Besides, the Survival in data set [4] came out at 42 days. Besides, the values for the Ki in [5] and in [8] were 250 nM and 910 nM, respectively. For the same molecule, the Kinact is 0.03 s⁻¹ in [6] and 0.14 s⁻¹ in data set [7].

As for `Cc1ccc(C[C@H](NC(=O)c2ccccn2)C(=O)N[C@H](/C=C/S(=O)(=O)c2ccccc2)CCc2ccccc2)cc1`, the values for the Ratio in [1] and in [3] were 16000 M⁻¹ s⁻¹ and 327000 M⁻¹ s⁻¹, respectively. In data set [9], the Ka turned out to be 60 M⁻¹ s⁻¹. The values for the inhibition constant (Ki) in data set [5] and in [8] were 1700 nM and 880 nM, respectively. For the same molecule, the Kinact in data set [6] is 0.027 s⁻¹; in [7], 0.29 s⁻¹.

As to `Cc1ccc(C[C@H](NC(=O)c2ccc(C(F)(F)F)cc2)C(=O)N[C@H](/C=C/S(=O)(=O)c2ccccc2)CCc2ccccc2)cc1`, the Ratio in data set [1] was found to be 109000 M⁻¹ s⁻¹; in data set [3] it was 420000 M⁻¹ s⁻¹. For the same molecule, the figures for the Ki in data set [5] and in data set [8] were 45 nM and 33 nM, respectively. For the same molecule, the Kinact in [6] is 0.0049 s⁻¹; in [7] it was 0.014 s⁻¹.

Take `Cc1cccc(C[C@H](NC(=O)c2cc(F)cc(F)c2)C(=O)N[C@H](/C=C/S(=O)(=O)c2ccccc2)CCc2ccccc2)c1`: the Ratio in [1] is 105000 M⁻¹ s⁻¹; in data set [9], 16000 M⁻¹ s⁻¹; in data set [3], 456000 M⁻¹ s⁻¹. Also, in [2], the Activity entry is “Toxic”. The molecule further had a Survival in data set [4] of 12 days. Besides, in [5], the Ki worked out at 50 nM. In addition, the Kinact in data set [6] amounted to 0.0052 s⁻¹; in data set [7], 0.023 s⁻¹.

Turning to `Cc1ccc(C[C@H](NC(=O)N2CCN(C)CC2)C(=O)N[C@H](/C=C/S(=O)(=O)c2ccccc2)CCc2ccccc2)cc1`, the Ka in [1] worked out at 440000 M⁻¹ s⁻¹. Moreover, the figures for the Ratio in data set [9] and in data set [3] were 10000 M⁻¹ s⁻¹ and 852000 M⁻¹ s⁻¹, respectively. This molecule had a Kinact in [7] of 0.11 s⁻¹. This molecule registered a Ki in data set [8] of 120 nM.

Regarding `Cc1ccc(C[C@H](NC(=O)c2ccc3c(c2)OCCO3)C(=O)N[C@H](/C=C/S(=O)(=O)c2ccccc2)CCc2ccccc2)cc1`, the values for the Ratio in data set [1] and in [3] were 311000 M⁻¹ s⁻¹ and 1.57e+06 M⁻¹ s⁻¹, respectively. Besides, in data set [9], the Ka amounted to 600 M⁻¹ s⁻¹. The Ki in data set [5] was 19 nM; in data set [8] it was 20 nM. Also, the values for the Kinact in [6] and in data set [7] were 0.006 s⁻¹ and 0.031 s⁻¹, respectively.

With `CN1CCN(C(=O)N[C@@H](Cc2cccc(C(F)(F)F)c2)C(=O)N[C@H](/C=C/S(=O)(=O)c2ccccc2)CCc2ccccc2)CC1`, the Ratio in data set [1] is 53000 M⁻¹ s⁻¹. The Activity result in [2] is recorded as “Toxic”. Also, the Ka turned out to be 400 M⁻¹ s⁻¹ in [9] and 81000 M⁻¹ s⁻¹ in [3]. The same molecule gave a Survival in [4] of 42 days. Further, in data set [5], affinity was put at a Ki of 170 nM. Moreover, the Kinact in data set [6] came out at 0.009 s⁻¹.

As to `Cc1cccc(C[C@H](NC(=O)c2ccc3c(c2)OCCO3)C(=O)N[C@H](/C=C/S(=O)(=O)c2ccccc2)CCc2ccccc2)c1`, the Ratio is 14000 M⁻¹ s⁻¹ in [1] and 252000 M⁻¹ s⁻¹ in [3]. In addition, in [9], the Ka turned out to be 650 M⁻¹ s⁻¹. For the same molecule, the Ki in data set [5] turned out to be 71 nM; in data set [8], 37 nM. In addition, the results for the Kinact in data set [6] and in [7] were 0.001 s⁻¹ and 0.0093 s⁻¹, respectively.

On to `Cc1cccc(C[C@H](NC(=O)c2ccc(C(F)(F)F)cc2)C(=O)N[C@H](/C=C/S(=O)(=O)c2ccccc2)CCc2ccccc2)c1`, for which the Ratio came to 38000 M⁻¹ s⁻¹ in data set [1] and 116000 M⁻¹ s⁻¹ in data set [3]. In data set [2], the Activity result was “Toxic”. In [4], this molecule gave a Survival of 8 days. In addition, the Ki in data set [5] is 92 nM; in data set [8] it was 43 nM. Further, the Kinact amounted to 0.0035 s⁻¹ in [6] and 0.005 s⁻¹ in data set [7].

In the case of `CN1CCN(C(=O)N[C@@H](Cc2ccccc2)C(=O)N[C@H](/C=C/S(=O)(=O)c2ccccc2)CCc2ccccc2)CC1` [K-777], the Activity result in data set [2] was “Non-toxic”. Besides, the Ka in [9] was 1000 M⁻¹ s⁻¹. Also, the Survival in data set [4] was 42 days. In data set [8], the inhibition constant (Ki) stood at 270 nM.

Take `O=C(N[C@@H](Cc1ccccc1)C(=O)N[C@H](/C=C/S(=O)(=O)c1ccccc1)CCc1ccccc1)c1ccc2c(c1)OCCO2`: the results for the Ratio in [1] and in data set [3] were 70000 M⁻¹ s⁻¹ and 223000 M⁻¹ s⁻¹, respectively. Besides, in data set [9], the Ka stood at 540 M⁻¹ s⁻¹. Further, the figures for the Ki in [5] and in data set [8] were 80 nM and 85 nM, respectively. Besides, the Kinact in data set [6] is 0.0056 s⁻¹; in data set [7], 0.019 s⁻¹.

In the case of `O=C(N[C@@H](Cc1ccccc1)C(=O)N[C@H](/C=C/S(=O)(=O)c1ccccc1)CCc1ccccc1)c1ccc(C(F)(F)F)cc1`, the results for the Ratio in data set [1] and in data set [3] were 100000 M⁻¹ s⁻¹ and 104000 M⁻¹ s⁻¹, respectively. Moreover, the Activity result in [2] is “Non-toxic”. Further, the Ka in data set [9] was below 5 M⁻¹ s⁻¹. The same molecule yielded a Survival in [4] of 8 days. Further, the values for the Ki in data set [5] and in [8] were 97 nM and 87 nM, respectively. Besides, the results for the Kinact in data set [6] and in data set [7] were 0.0097 s⁻¹ and 0.009 s⁻¹, respectively.

For the molecule `Cc1cccc(C[C@H](NC(=O)N2CCN(C)CC2)C(=O)N[C@H](/C=C/S(=O)(=O)c2ccccc2)CCc2ccccc2)c1`, the Ratio worked out at 257000 M⁻¹ s⁻¹ in data set [1], 19000 M⁻¹ s⁻¹ in [9] and 517000 M⁻¹ s⁻¹ in [3]. The Activity entry in data set [2] is recorded as “Non-toxic”. This molecule also yielded a Survival in data set [4] of 42 days. Besides, the Ki worked out at 3300 nM in [5] and 170 nM in [8]. Besides, the Kinact in data set [6] was 0.86 s⁻¹; in data set [7], 0.088 s⁻¹.

As for `O=C(N[C@@H](Cc1cccc(C(F)(F)F)c1)C(=O)N[C@H](/C=C/S(=O)(=O)c1ccccc1)CCc1ccccc1)c1cc(F)cc(F)c1`, the Activity result in data set [2] is “Non-toxic”. Also, the Ratio in data set [3] is 52000 M⁻¹ s⁻¹. Also, in data set [4], the Survival is 23 days. In data set [7], this molecule registered a Kinact of 0.0017 s⁻¹. For the same molecule, in [8], the Ki was 33 nM.

With `O=C(N[C@@H](Cc1cccc(C(F)(F)F)c1)C(=O)N[C@H](/C=C/S(=O)(=O)c1ccccc1)CCc1ccccc1)c1ccccn1`, the figures for the Ratio in data set [1] and in data set [3] were 3100 M⁻¹ s⁻¹ and 6000 M⁻¹ s⁻¹, respectively. In addition, the Ka in data set [9] worked out at 500 M⁻¹ s⁻¹. Besides, the Ki amounted to 150 nM in data set [5] and 280 nM in [8]. For the same molecule, the Kinact in data set [6] is 0.00047 s⁻¹; in [7], 0.0017 s⁻¹.

Consider `CN1CCN(C(=O)N[C@@H](Cc2cccnc2)C(=O)N[C@H](/C=C/S(=O)(=O)c2ccccc2)CCc2ccccc2)CC1`, for which the Ratio in [1] was 45000 M⁻¹ s⁻¹. Also, the Ka in data set [9] stood at 800 M⁻¹ s⁻¹; in [3], 55000 M⁻¹ s⁻¹. Also, the affinity in data set [5], expressed as Ki, was 3600 nM. In addition, in data set [6], the Kinact was determined as 0.16 s⁻¹.

For `Cc1ccc(C[C@H](NC(=O)c2cc(F)cc(F)c2)C(=O)N[C@H](/C=C/S(=O)(=O)c2ccccc2)CCc2ccccc2)cc1`, the Ratio in [1] is 34000 M⁻¹ s⁻¹; in data set [3] it was 366000 M⁻¹ s⁻¹. Moreover, the Ki came to 350 nM in data set [5] and 30 nM in data set [8]. The Kinact in data set [6] was 0.012 s⁻¹; in data set [7], 0.011 s⁻¹.

Regarding `Cc1cccc(C[C@H](NC(=O)c2ccccn2)C(=O)N[C@H](/C=C/S(=O)(=O)c2ccccc2)CCc2ccccc2)c1`, the Ratio was determined as 36000 M⁻¹ s⁻¹ in data set [1] and 173000 M⁻¹ s⁻¹ in [3]. In data set [9], the Ka worked out at 100 M⁻¹ s⁻¹. The figures for the inhibitory constant (Ki) in data set [5] and in data set [8] were 280 nM and 230 nM, respectively. For the same molecule, the results for the Kinact in [6] and in data set [7] were 0.01 s⁻¹ and 0.04 s⁻¹, respectively.
